The values that follow come from ChEMBL document CHEMBL2163287, “Nitro seco analogues of the duocarmycins containing sulfonate leaving groups as hypoxia-activated prodrugs for cancer therapy” (J Med Chem, 2012).

A word on the IC50: it is the midpoint of a concentration-inhibition curve.

Calls of active or inactive are those of the source. The calls are words filed in the database; no cut-off is given here. Some results are limits rather than exact numbers.

For data set [1], the system named is SiHa. The experiment in a line: Antitumor activity against human SiHa cells xenografted in immunocompromized mouse assessed as number of colony forming cells per gram of tumor tissue at 13 umol/kg, iv tumor excised post 18 hrs followed by culturing for 14 days. Format: functional. The gist of the method: (§1)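 SiHa tumours grown subcutaneously in male mice from 10⁷ cultured cells; randomized at 8−10 mm mean diameter. Compound in phosphate-buffered saline with 4 equiv sodium bicarbonate, given via tail vein at the stated dose, alone or 5 min after 15 Gy whole-body cobalt-60 γ irradiation. Tumours excised 18 h after dosing, cells cultured 14 days for clonogens. Groups of 3 (drug alone) or 5 (radiation + drug).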
Background: A xenograft is tissue or cells of one species grown in another, often human tumour cells in immunodeficient mice.

Data set [2] concerns SiHa. The experiment in a line: Antitumor activity against human SiHa cells xenografted in immunocompromized gamma irradiated mouse assessed as number of colony forming cells per gram of tumor tissue at 13 umol/kg, iv tumor excised post 18 hrs followed by culturing for 14 days. The format is functional. The gist of the method: as §1
The test system of data set [3] is SiHa. The experiment in a line: Antitumor activity against human SiHa cells xenografted in immunocompromized gamma irradiated mouse assessed as log cell kill at 13 umol/kg, iv tumor excised post 18 hrs followed by culturing for 14 days under hypoxic condition. The format is functional. The gist of the method:
(§2)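 Male immunocompromised mice bearing subcutaneous tumours (10^7 cultured cells), randomized at 8–10 mm mean diameter. Compound in PBS with 4 equiv sodium bicarbonate given iv (tail vein), alone or 5 min after 15 Gy whole-body cobalt-60 γ-irradiation, which sterilizes oxygenated cells. Tumours excised 18 h after dosing and plated for clonogens for 14 days. n = 3 (vehicle or compound alone) or 5 (irradiated groups).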

Data set [4] relates to HT-29. The experiment in a line: Cytotoxicity against human HT-29 cells under oxic condition after 4 hrs by clonogenic assay. Format: functional, cell-based. The gist of the method: (§3)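 Cells were exposed to drug in duplicate for 4 h at 37 °C, either aerobic (95% air, 5% CO₂) or in an anaerobic chamber (<0.001% O₂). Medium was αMEM + 10% FCS with added glucose (final 17 mmol/L) and 200 μmol/L 2′-deoxycytidine. Cells were then trypsinized and plated; colonies >50 cells were counted after 14 days (methylene blue). C10 = concentration giving 10% survival vs controls; HCR = C10(oxic)/C10(hypoxic).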

Data set [5] deals with HT-29. Description: Cytotoxicity against human HT-29 cells under hypoxic condition after 4 hrs by clonogenic assay. The format is functional, cell-based. The gist of the method: as §3
In data set [6] the test system is HT-29. The experiment in a line: Ratio of C10 for human HT-29 cells under oxic condition to C10 for human HT-29 cells under hypoxic condition by clonogenic assay. Format: functional. The gist of the method:
as §3

In data set [7] the test system is HT-29. The experiment in a line: Cytotoxicity against human HT-29 cells under hypoxic condition assessed as inhibition of cell proliferation after 4 hrs by SRB method. Format: functional, cell-based. To be noted: HT-29, 4 h. The gist of the method:
(§4)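 Log-phase monolayers were exposed 4 h under 20% O₂ or anoxia (<20 ppm O₂), then stained with sulforhodamine B 5 days later. IC50, interpolated as the concentration reducing cell density to 50% of same-plate controls, is given as mean of 3−9 experiments. HCR = IC50(oxic)/IC50(hypoxic), taken as the mean of intraexperiment ratios from 3−6 experiments.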
On the technique in general: The SRB assay estimates cell density from bound dye.

Data set [8] has as its system HT-29. The experiment in a line: Cytotoxicity against human HT-29 cells under oxic condition assessed as inhibition of cell proliferation after 4 hrs by SRB method. Format: functional, cell-based. The conditions noted are these: HT-29, 4 h. The gist of the method: as §4
The subject of data set [9] is HT-29. The experiment in a line: Ratio of IC50 for human HT-29 cells under oxic condition to IC50 for human HT-29 cells under hypoxic condition. Format: functional. The gist of the method: as §4
For data set [10], the system named is SiHa. Description: Cytotoxicity against human SiHa cells under hypoxic condition assessed as inhibition of cell proliferation after 4 hrs. The format is functional, cell-based. The gist of the method:
(§5)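 Log-phase monolayers were exposed to drug for 4 h, aerobic (20% O2) for line 5 and anoxic (<20 ppm O2) for line 4. Cell density was read by sulforhodamine B staining 5 days later. IC50 was interpolated as the concentration reducing density to 50% of same-plate controls; mean ± SEM of 3–9 experiments.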

Data set [11] relates to SiHa. The experiment in a line: Cytotoxicity against human SiHa cells under oxic condition assessed as inhibition of cell proliferation after 4 hrs. Format: functional, cell-based. The gist of the method:
as §5

The next data set deals with A549. Description: Ratio of IC50 for human A549 cells under oxic condition to IC50 for human A549 cells under hypoxic condition. Format: functional. The gist of the method: (§6)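 Antiproliferative assay on the cell-line panel: 4 h drug exposure under 20% O₂ or anoxia (<20 ppm O₂), then sulforhodamine B staining after 5 days. HCR = IC50(oxic)/IC50(hypoxic), taken as the mean of intraexperiment ratios from 2−5 experiments.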

A further data set concerns C-33-A. The experiment in a line: Ratio of IC50 for human C33A cells under oxic condition to IC50 for human C33A cells under hypoxic condition. Format: functional. The gist of the method: as §6
Data set [12] is described as follows: Ratio of IC50 for human H1299 cells under oxic condition to IC50 for human H1299 cells under hypoxic condition. Format: functional. The gist of the method:
as §6

Data set [13] concerns NCI-H460. Description: Ratio of IC50 for human H460 cells under oxic condition to IC50 for human H460 cells under hypoxic condition. The format is functional. The gist of the method: as §6
A further data set has as its system HCT-116. The experiment in a line: Ratio of IC50 for human HCT116 cells under oxic condition to IC50 for human HCT116 cells under hypoxic condition. The format is functional. The gist of the method:
as §6

In data set [14] the test system is SiHa. The experiment in a line: Cytotoxicity against human SiHa cells under hypoxic condition assessed as after 4 hrs by clonogenic assay. Format: functional, cell-based. The gist of the method: as §3
The test system of data set [15] is SiHa. The experiment in a line: Cytotoxicity against human SiHa cells under oxic condition after 4 hrs by clonogenic assay. Format: functional, cell-based. The gist of the method:
as §3

Data set [16] has as its system SiHa. Description: Antitumor activity against human SiHa cells xenografted in immunocompromized gamma irradiated mouse assessed as number of colony forming cells per gram of tumor tissue at 42 umol/kg, iv tumor excised post 18 hrs followed by culturing for 14 days. Format: functional. The gist of the method:
as §1

Data set [17] has as its system SiHa. The experiment in a line: Antitumor activity against human SiHa cells xenografted in immunocompromized gamma irradiated mouse assessed as log cell kill at 42 umol/kg, iv tumor excised post 18 hrs followed by culturing for 14 days under hypoxic condition. The format is functional. The gist of the method:
as §2

Data set [18] deals with NCI-H460. Description: Toxicity in human H460 cells xenografted immunocompromized mouse at 75 umol/kg, iv. The conditions noted are these: in vivo.
Data set [19] deals with NCI-H460. Description: Antitumor activity against human H460 cells xenografted in immunocompromized gamma irradiated mouse under hypoxic condition assessed as log cell kill at 75 umol/kg, iv tumor excised post 18 hrs followed by culturing for 14 days. Format: functional. The gist of the method: as §2
For data set [20], the system named is SiHa. The experiment in a line: Antitumor activity against human SiHa cells xenografted in immunocompromized mouse assessed as number of colony forming cells per gram of tumor tissue at 42 umol/kg, iv tumor excised post 18 hrs followed by culturing for 14 days. The format is functional. The gist of the method:
as §1

Take `COc1ccc(/C=C/C(=O)N2CC(COS(=O)(=O)Cc3ccccc3)c3c2cc([N+](=O)[O-])c2cc(C(N)=O)ccc32)cc1` (stereo unspecified): the figures for the log10cfu in the data set on SiHa [1] and in the data set with SiHa [2] were 6.87 and 4.3, respectively. For the same compound, the LCK with SiHa [3] was 1.16. For the same compound, the outcome in the data set on HT-29 [4] and in the data set with HT-29 [5] was Active. Also, in the data set with HT-29 [6], the Ratio is listed as 4090. The IC50 with HT-29 [7] was 170 nM; in the data set with HT-29 [8], 7000 nM; in the data set with SiHa [10], 46 nM; in the data set on SiHa [11], 2100 nM. Also, the “Ratio IC50” value was found to be 40 in the data set on HT-29 [9]; 34 with A549; 184 with C-33-A; 644 in [12]; 104 in the data set on NCI-H460 [13]; 403 in the data set with HCT-116.
Turning to `COc1cc2cc(C(=O)N3CC(COS(=O)(=O)Cc4ccccc4)c4c3cc([N+](=O)[O-])c3cc(S(N)(=O)=O)ccc43)[nH]c2c(OC)c1OC` (stereo unspecified), the 50% inhibitory concentration (IC50) in the data set with HT-29 [7] stood at 42 nM; with HT-29 [8] it was 35000 nM; in the data set on SiHa [10], 180 nM; in the data set with SiHa [11] it was 13000 nM. Besides, the “Ratio IC50” value with HT-29 [9] stood at 1010; in the data set with A549, 20; in the data set with C-33-A, 177; in [12], 226; in the data set on NCI-H460 [13] it was 0.67; in the data set with HCT-116, 193.
On to `CN(C)CCOc1ccc2[nH]c(C(=O)N3CC(COS(=O)(=O)Cc4ccccc4)c4c3cc([N+](=O)[O-])c3cc(C(=O)NCCO)ccc43)cc2c1` (stereo unspecified), for which the outcome in the data set on SiHa [14] and in the data set on SiHa [15] was Active. The concentration for half-maximal inhibition (IC50) with HT-29 [7] stood at 570 nM; in the data set on HT-29 [8], 4300 nM; in the data set with SiHa [10] it was 210 nM; with SiHa [11], 2300 nM. The “Ratio IC50” value with HT-29 [9] came out at 12.
`COc1ccc(/C=C/C(=O)N2CC(COS(=O)(=O)Cc3ccccc3)c3c2cc([N+](=O)[O-])c2cc(C(N)=O)ccc32)cc1O` (stereo unspecified): the outcome in the data set with SiHa [14] and in the data set with SiHa [15] was Active. The IC50 in the data set on HT-29 [7] is 430 nM; in the data set on HT-29 [8], 4600 nM; with SiHa [10], 96 nM; with SiHa [11], 2100 nM. Also, in the data set with HT-29 [9], the “Ratio IC50” value came out at 21.
In the case of `COc1ccc(/C=C/C(=O)N2CC(COS(=O)(=O)Cc3ccccc3)c3c2cc([N+](=O)[O-])c2cc(C#N)ccc32)cc1O` (stereo unspecified), the outcome with SiHa [14] and in the data set on SiHa [15] was Active. The IC50 in the data set with HT-29 [7] was determined as 620 nM; in the data set on HT-29 [8], 3400 nM; with SiHa [10], 19 nM; in the data set on SiHa [11], 570 nM. For the same compound, the “Ratio IC50” value in the data set with HT-29 [9] was found to be 5.4.
Consider `COc1cc2cc(C(=O)N3CC(COS(C)(=O)=O)c4c3cc([N+](=O)[O-])c3cc(S(=O)(=O)NCCOP(=O)(O)O)ccc43)[nH]c2c(OC)c1OC` (stereo unspecified), for which the log10cfu turned out to be 4.38 in the data set on SiHa [16] and 7.15 in the data set with SiHa [20]. Besides, the LCK with SiHa [17] and in the data set with NCI-H460 [19] was 0.6 throughout. The Activity entry in the data set on NCI-H460 [18] is on record as “Non-toxic”.
On to `COc1cc2cc(C(=O)N3CC(COS(=O)(=O)Cc4ccccc4)c4c3cc([N+](=O)[O-])c3cc(C(N)=O)ccc43)[nH]c2c(OC)c1OC` (stereo unspecified), for which the result in the data set with SiHa [14] and in the data set on SiHa [15] was Active. For the same compound, the IC50 with HT-29 [7] is 16 nM; with HT-29 [8] it was 9200 nM; in the data set with SiHa [10] it was 180 nM; in the data set on SiHa [11], 990 nM. In addition, the “Ratio IC50” value in the data set on HT-29 [9] is 1370; with A549, 6.7; with C-33-A, 76; in data set [12], 86; in the data set on NCI-H460 [13], 32; in the data set on HCT-116, 13.
As to `NC(=O)c1ccc2c3c(cc([N+](=O)[O-])c2c1)N(C(=O)c1cc2cc(OCCO)ccc2[nH]1)CC3COS(=O)(=O)Cc1ccccc1` (stereo unspecified), the outcome in the data set with SiHa [14] and in the data set on SiHa [15] was Active. The IC50 with HT-29 [7] worked out at 220 nM; in the data set on HT-29 [8] it was 22000 nM; in the data set on SiHa [10], 240 nM; in the data set with SiHa [11], 18500 nM. In addition, the “Ratio IC50” value with HT-29 [9] is on record as 105; in the data set on A549 it was 38; in the data set on C-33-A, 93; in data set [12], 255; with NCI-H460 [13], greater than 114; with HCT-116 it was 127.
